Measured values taken from ChEMBL document CHEMBL2346608, “New annelated thieno[2,3-e][1,2,3]triazolo[1,5-a]pyrimidines, with potent anticancer activity, designed through VLAK protocol” (2013).

Tests used:
Type in all cases: functional
[1] = system: OVCAR-3; assay: Antiproliferative activity against human OVCAR3 cells after 48 hrs by sulforhodamine B assay; conditions: OVCAR-3, 48 h; for TGI: read-out: pTGI (converted)
Procedure, shortened: (§1)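 Cells grown in RPMI 1640 with 5% FBS and 2 mM L-glutamine, plated at 5000–40,000 cells/well and preincubated 24 h at 37 °C, 5% CO2. Five drug concentrations (10-fold or ½-log dilutions from DMSO stocks) applied for 48 h. TCA-fixed (final 10% adherent, 16% suspension), SRB-stained, A515 read. Growth versus time-zero and control wells gave GI50, TGI, LC50.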

[2] = system: NCI-H226; assay: Antiproliferative activity against human NCI-H226 cells after 48 hrs by sulforhodamine B assay; conditions: NCI-H226, 48 h; for TGI: read-out: pTGI (converted); procedure, shortened: as §1
[3] = system: A549; assay: Antiproliferative activity against human A549 cells after 48 hrs by sulforhodamine B assay; conditions: A549, 48 h; for TGI: read-out: pTGI (converted); procedure, shortened: as §1
[4] = system: HCT-15; assay: Antiproliferative activity against human HCT15 cells after 48 hrs by sulforhodamine B assay; conditions: HCT-15, 48 h; for TGI: read-out: pTGI (converted); procedure, shortened: as §1
[5] = system: MDA-MB-468; assay: Antiproliferative activity against human MDA-MB-468 cells after 48 hrs by sulforhodamine B assay; conditions: MDA-MB-468, 48 h; for TGI: read-out: pTGI (converted); procedure, shortened: as §1
[6] = system: Malme-3M; assay: Antiproliferative activity against human MALME-3M cells after 48 hrs by sulforhodamine B assay; conditions: for TGI: read-out: pTGI (converted); procedure, shortened: as §1
[7] = system: OVCAR-5; assay: Antiproliferative activity against human OVCAR5 cells after 48 hrs by sulforhodamine B assay; conditions: OVCAR-5, 48 h; for TGI: read-out: pTGI (converted); procedure, shortened: as §1
[8] = system: OVCAR-8; assay: Antiproliferative activity against human OVCAR8 cells after 48 hrs by sulforhodamine B assay; conditions: OVCAR-8, 48 h; for TGI: read-out: pTGI (converted); procedure, shortened: as §1
[9] = system: NCI-H460; assay: Antiproliferative activity against human NCI-H460 cells after 48 hrs by sulforhodamine B assay; conditions: NCI-H460, 48 h; for TGI: read-out: pTGI (converted); procedure, shortened: as §1
[10] = system: UACC-257; assay: Antiproliferative activity against human UACC257 cells after 48 hrs by sulforhodamine B assay; conditions: UACC-257, 48 h; for TGI: read-out: pTGI (converted)
Procedure, shortened: (§2)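 Cells in RPMI 1640 with 5% FBS and 2 mM L-glutamine were seeded at 5000–40,000/well according to doubling time and preincubated 24 h at 37 °C in 5% CO2. Time-zero plates were TCA-fixed when drug was added. Five 10-fold or ½-log dilutions from DMSO stocks were added for 48 h. After SRB staining, A515 was read and GI50 derived from [(Ti−Tz)/(C−Tz)]×100 = 50.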

[11] = system: OVCAR-4; assay: Antiproliferative activity against human OVCAR4 cells after 48 hrs by sulforhodamine B assay; conditions: OVCAR-4, 48 h; for TGI: read-out: pTGI (converted); procedure, shortened: as §1
[12] = system: MDA-MB-231; assay: Antiproliferative activity against human MDA-MB-231 cells after 48 hrs by sulforhodamine B assay; conditions: MDA-MB-231, 48 h; for TGI: read-out: pTGI (converted); procedure, shortened: as §1
[13] = system: U-251; assay: Antiproliferative activity against human U251 cells after 48 hrs by sulforhodamine B assay; conditions: U-251, 48 h; for TGI: read-out: pTGI (converted); procedure, shortened: as §2
[14] = system: NCI-H322M; assay: Antiproliferative activity against human NCI-H322M cells after 48 hrs by sulforhodamine B assay; conditions: for TGI: read-out: pTGI (converted); procedure, shortened: as §1
[15] = system: SK-OV-3; assay: Antiproliferative activity against human SKOV3 cells after 48 hrs by sulforhodamine B assay; conditions: SK-OV-3, 48 h; for TGI: read-out: pTGI (converted); procedure, shortened: as §1
[16] = system: SF-295; assay: Antiproliferative activity against human SF295 cells after 48 hrs by sulforhodamine B assay; conditions: SF-295, 48 h; for TGI: read-out: pTGI (converted); procedure, shortened: as §1
[17] = system: MCF7; assay: Antiproliferative activity against human MCF7 cells after 48 hrs by sulforhodamine B assay; conditions: MCF7, 48 h; for TGI: read-out: pTGI (converted); procedure, shortened: as §1
[18] = system: PC-3; assay: Antiproliferative activity against human PC3 cells after 48 hrs by sulforhodamine B assay; conditions: PC-3, 48 h; for TGI: read-out: pTGI (converted); procedure, shortened: as §1
[19] = system: HL-60; assay: Antiproliferative activity against human HL60 (TB) cells after 48 hrs by sulforhodamine B assay; conditions: HL-60, 48 h; for CC50: read-out: pLC50 (the source's name) (converted); for TGI: read-out: pTGI (converted)
Procedure, shortened: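 NCI 60-cell panel protocol: cells in RPMI 1640 with 5% FBS and 2 mM L-glutamine, plated 24 h at 37 °C/5% CO2 before dosing. Compounds dissolved in DMSO and tested at five concentrations (10-fold or ½ log serial dilutions) for 48 h. Suspension cells fixed with 80% TCA (final 16%), SRB stained, absorbance at 515 nm. GI50 derived from time-zero-corrected growth.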

[20] = system: SK-MEL-5; assay: Antiproliferative activity against human SK-MEL-5 cells after 48 hrs by sulforhodamine B assay; conditions: SK-MEL-5, 48 h; for TGI: read-out: pTGI (converted); procedure, shortened: as §1
[21] = system: CAKI-1; assay: Antiproliferative activity against human CAKI-1 cells after 48 hrs by sulforhodamine B assay; conditions: CAKI-1, 48 h; for CC50: read-out: pLC50 (the source's name) (converted); for TGI: read-out: pTGI (converted); procedure, shortened: as §1
[22] = system: M14; assay: Antiproliferative activity against human M14 cells after 48 hrs by sulforhodamine B assay; conditions: M14, 48 h; for TGI: read-out: pTGI (converted); procedure, shortened: as §1
[23] = Antiproliferative activity against human HCC2998 cells after 48 hrs by sulforhodamine B assay; conditions: HCC 2998, 48 h; for TGI: read-out: pTGI (converted); procedure, shortened: as §1
[24] = system: HOP-92; assay: Antiproliferative activity against human HOP92 cells after 48 hrs by sulforhodamine B assay; conditions: HOP-92, 48 h; for CC50: read-out: pLC50 (the source's name) (converted); procedure, shortened: as §1
[25] = system: A498; assay: Antiproliferative activity against human A498 cells after 48 hrs by sulforhodamine B assay; conditions: A498, 48 h; for TGI: read-out: pTGI (converted); procedure, shortened: as §1
[26] = system: SNB-75; assay: Antiproliferative activity against human SNB75 cells after 48 hrs by sulforhodamine B assay; conditions: SNB-75, 48 h; for TGI: read-out: pTGI (converted); procedure, shortened: as §2
[27] = system: SK-MEL-2; assay: Antiproliferative activity against human SK-MEL-2 cells after 48 hrs by sulforhodamine B assay; conditions: SK-MEL-2, 48 h; procedure, shortened: as §1

O=C(CCCn1c(=O)c2sc3ccccc3c2n2nnc(-c3ccccc3)c12)NCCc1c[nH]cn1
GI50 [1]: 1.51 µM | LC50 [1]: 6.61 µM | TGI [1]: 3.16 µM | GI50 [2]: 18.6 µM | LC50 [2]: 75.9 µM | TGI [2]: 38 µM | GI50 [3]: 2.09 µM | TGI [3]: 4.57 µM | GI50 [4]: 1.26 µM | LC50 [4]: 5.01 µM | TGI [4]: 2.51 µM | GI50 [5]: 1.7 µM | LC50 [5]: 7.94 µM | TGI [5]: 3.72 µM | GI50 [6]: 2.51 µM | LC50 [6]: > 100 µM | TGI [6]: 5.5 µM | GI50 [7]: 1.2 µM | TGI [7]: 2.75 µM | GI50 [8]: 0.324 µM | LC50 [8]: > 100 µM | TGI [8]: 2.82 µM | GI50 [9]: 1.86 µM | LC50 [9]: 7.76 µM | TGI [9]: 3.8 µM | GI50 [10]: 2.04 µM | LC50 [10]: > 100 µM | TGI [10]: 4.57 µM | GI50 [11]: 1.74 µM | TGI [11]: 3.8 µM | GI50 [12]: 1.91 µM | LC50 [12]: 6.76 µM | TGI [12]: 3.63 µM | GI50 [13]: 1.05 µM | LC50 [13]: 4.68 µM | TGI [13]: 2.24 µM | GI50 [14]: 2.24 µM | LC50 [14]: 21.4 µM | TGI [14]: 5.5 µM | GI50 [15]: 3.47 µM | LC50 [15]: 66.1 µM | TGI [15]: 15.5 µM | GI50 [16]: 1.7 µM | TGI [16]: 3.63 µM | GI50 [17]: 1.45 µM | LC50 [17]: 6.46 µM | TGI [17]: 3.09 µM | LC50 [18]: > 100 µM | TGI [18]: > 100 µM | GI50 [19]: 1.41 µM | CC50 [19]: > 100 µM | TGI [19]: 6.31 µM | GI50 [20]: 1.91 µM | LC50 [20]: 8.91 µM | TGI [20]: 4.07 µM | GI50 [21]: 0.182 µM | CC50 [21]: 4.47 µM | TGI [21]: 1.7 µM | GI50 [22]: 1.7 µM | TGI [22]: 3.8 µM | GI50 [23]: 1.78 µM | LC50 [23]: 9.77 µM | TGI [23]: 4.17 µM | GI50 [24]: 1.86 µM | CC50 [24]: > 100 µM | GI50 [25]: 1.55 µM | LC50 [25]: 5.75 µM | TGI [25]: 3.02 µM | GI50 [26]: 1.86 µM | LC50 (concentration killing 50% of starting cells) [26]: 8.71 µM | TGI [26]: 4.07 µM

O=C(CCCn1c(=O)c2sc3ncccc3c2n2nnc(-c3ccccc3)c12)NCCc1c[nH]cn1
GI50 [1]: 11 µM | LC50 [1]: 50.1 µM | TGI [1]: 23.4 µM | GI50 [2]: 11.7 µM | LC50 [2]: 74.1 µM | TGI [2]: 29.5 µM | GI50 [27]: 17.8 µM | LC50 [27]: 85.1 µM | TGI ([27]; read-out: pTGI (converted)): 38.9 µM | GI50 [3]: 8.71 µM | LC50 [3]: > 100 µM | TGI [3]: 34.7 µM | GI50 [4]: 5.75 µM | LC50 [4]: > 100 µM | TGI [4]: > 100 µM | GI50 [5]: 8.13 µM | LC50 [5]: 79.4 µM | TGI [5]: 27.5 µM | GI50 [6]: 18.2 µM | LC50 [6]: 75.9 µM | TGI [6]: 37.2 µM | GI50 [7]: 11.5 µM | LC50 [7]: 93.3 µM | TGI [7]: 32.4 µM | GI50 [8]: 0.0955 µM | LC50 [8]: 67.6 µM | TGI [8]: 17.4 µM | GI50 [9]: 3.63 µM | LC50 [9]: 42.7 µM | TGI [9]: 13.2 µM | GI50 [10]: 18.2 µM | LC50 [10]: 69.2 µM | TGI [10]: 35.5 µM | GI50 [11]: 15.5 µM | LC50 (concentration killing 50% of cells) [11]: 67.6 µM | TGI [11]: 32.4 µM | GI50 [12]: 17.8 µM | LC50 [12]: 67.6 µM | TGI [12]: 34.7 µM | GI50 [13]: 1.29 µM | LC50 [13]: 45.7 µM | TGI [13]: 14.8 µM | GI50 [14]: 14.8 µM | LC50 [14]: 89.1 µM | TGI [14]: 36.3 µM | GI50 [15]: 14.5 µM | LC50 [15]: 53.7 µM | TGI [15]: 27.5 µM | GI50 [16]: 1.74 µM | LC50 [16]: 53.7 µM | TGI [16]: 16.2 µM | GI50 [17]: 17.8 µM | LC50 [17]: > 100 µM | TGI [17]: > 100 µM | GI50 [18]: 11 µM | LC50 [18]: > 100 µM | TGI [18]: > 100 µM | GI50 [19]: 1.41 µM | CC50 [19]: 50.1 µM | TGI [19]: 4.79 µM | GI50 [20]: 16.2 µM | LC50 [20]: > 100 µM | TGI [20]: > 100 µM | GI50 [21]: 2.88 µM | CC50 [21]: 72.4 µM | TGI [21]: 14.5 µM | GI50 [22]: 3.47 µM | LC50 [22]: 50.1 µM | TGI [22]: 19.5 µM | GI50 [23]: 2.04 µM | LC50 [23]: > 100 µM | TGI [23]: 30.2 µM | GI50 [24]: 17 µM | CC50 [24]: 91.2 µM | TGI ([24]; read-out: pTGI (converted)): 39.8 µM | GI50 [25]: 6.76 µM | LC50 [25]: 53.7 µM | TGI [25]: 22.4 µM | GI50 [26]: 15.1 µM | LC50 (concentration killing 50% of starting cells) [26]: 55 µM | TGI [26]: 28.8 µM
